Data taken from ChEMBL document CHEMBL1147015, “Design and synthesis of selective, high-affinity inhibitors of human cytochrome P450 2J2” (Bioorg Med Chem Lett, 2006).

Assays:
Cytochrome P450 2J2 = target: T1, Cytochrome P450 2J2 (Homo sapiens, UniProt P51589); assay: Inhibition of human recombinant CYP2J2 expressed in baculovirus-infected Sf9 insect cells
T1 sequence (P51589 whole entry): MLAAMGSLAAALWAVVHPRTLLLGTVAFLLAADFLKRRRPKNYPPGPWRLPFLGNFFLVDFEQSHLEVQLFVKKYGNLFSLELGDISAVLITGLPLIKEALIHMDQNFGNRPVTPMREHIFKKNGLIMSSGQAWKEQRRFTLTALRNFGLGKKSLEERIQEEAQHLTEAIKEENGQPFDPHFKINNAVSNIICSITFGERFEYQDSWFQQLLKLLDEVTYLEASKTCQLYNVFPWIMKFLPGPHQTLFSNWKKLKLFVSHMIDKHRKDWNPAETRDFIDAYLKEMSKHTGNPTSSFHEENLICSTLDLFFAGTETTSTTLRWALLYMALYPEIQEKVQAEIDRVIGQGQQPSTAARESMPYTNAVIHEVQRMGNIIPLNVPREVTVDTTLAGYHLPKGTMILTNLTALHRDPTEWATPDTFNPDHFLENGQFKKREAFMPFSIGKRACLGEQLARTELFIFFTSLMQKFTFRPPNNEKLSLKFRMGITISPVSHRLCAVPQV
Procedure, shortened: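 Ebastine hydroxylation used as the read-out. Ebastine (0.5 μM) plus inhibitor incubated at 37 °C for 2 or 4 min with Sf9 microsomes (1 nM CYP2J2) in 0.1 M phosphate buffer pH 7.4, 0.1 mM EDTA and NADPH-generating system. Stopped with cold CH3CN/CH3COOH (10:1); protein spun out; supernatant analysed by HPLC on C18. IC50 determined.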

Cytochrome P450 2C9 = Cytochrome P450 2C9 (Homo sapiens, UniProt P11712); assay: Inhibition of human recombinant CYP2C9; assay type: ADME
Cytochrome P450 3A4 = Cytochrome P450 3A4 (Homo sapiens, UniProt P08684); assay: Inhibition of human recombinant CYP3A4; assay type: ADME
Cytochrome P450 2C8 = target: T2, Cytochrome P450 2C8 (Homo sapiens, UniProt P10632); assay: Inhibition of human recombinant CYP2C8; assay type: ADME
T2 sequence (P10632 whole entry): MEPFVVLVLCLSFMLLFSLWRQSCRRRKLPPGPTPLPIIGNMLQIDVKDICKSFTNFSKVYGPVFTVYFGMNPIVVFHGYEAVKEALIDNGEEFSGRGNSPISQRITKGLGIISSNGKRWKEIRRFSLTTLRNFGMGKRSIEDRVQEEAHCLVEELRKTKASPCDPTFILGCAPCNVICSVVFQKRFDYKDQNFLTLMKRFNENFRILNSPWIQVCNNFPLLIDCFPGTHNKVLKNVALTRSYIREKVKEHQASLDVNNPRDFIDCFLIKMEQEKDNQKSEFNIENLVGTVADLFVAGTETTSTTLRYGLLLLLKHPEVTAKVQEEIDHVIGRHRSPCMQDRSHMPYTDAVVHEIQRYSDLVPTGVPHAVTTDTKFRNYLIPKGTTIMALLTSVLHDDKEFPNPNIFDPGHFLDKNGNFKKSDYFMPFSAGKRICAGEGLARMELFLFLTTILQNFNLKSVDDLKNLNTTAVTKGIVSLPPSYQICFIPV

Cytochrome P450 2B6 = target: T3, Cytochrome P450 2B6 (Homo sapiens, UniProt P20813); assay: Inhibition of human recombinant CYP2B6; assay type: ADME
T3 sequence (P20813 whole entry): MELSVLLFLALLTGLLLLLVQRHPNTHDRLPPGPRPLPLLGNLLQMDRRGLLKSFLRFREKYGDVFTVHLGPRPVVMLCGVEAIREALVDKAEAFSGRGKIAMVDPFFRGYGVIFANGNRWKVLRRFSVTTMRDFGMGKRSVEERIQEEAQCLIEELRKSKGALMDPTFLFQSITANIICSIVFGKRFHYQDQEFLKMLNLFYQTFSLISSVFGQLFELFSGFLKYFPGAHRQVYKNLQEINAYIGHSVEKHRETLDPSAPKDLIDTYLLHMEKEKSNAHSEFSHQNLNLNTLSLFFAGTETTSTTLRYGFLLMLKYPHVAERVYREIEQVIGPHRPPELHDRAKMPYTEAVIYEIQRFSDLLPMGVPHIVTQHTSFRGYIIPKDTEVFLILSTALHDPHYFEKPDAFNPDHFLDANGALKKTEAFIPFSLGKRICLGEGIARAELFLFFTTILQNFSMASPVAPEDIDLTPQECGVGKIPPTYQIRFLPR

Sequence of Cytochrome P450 3A4 (P08684 whole entry): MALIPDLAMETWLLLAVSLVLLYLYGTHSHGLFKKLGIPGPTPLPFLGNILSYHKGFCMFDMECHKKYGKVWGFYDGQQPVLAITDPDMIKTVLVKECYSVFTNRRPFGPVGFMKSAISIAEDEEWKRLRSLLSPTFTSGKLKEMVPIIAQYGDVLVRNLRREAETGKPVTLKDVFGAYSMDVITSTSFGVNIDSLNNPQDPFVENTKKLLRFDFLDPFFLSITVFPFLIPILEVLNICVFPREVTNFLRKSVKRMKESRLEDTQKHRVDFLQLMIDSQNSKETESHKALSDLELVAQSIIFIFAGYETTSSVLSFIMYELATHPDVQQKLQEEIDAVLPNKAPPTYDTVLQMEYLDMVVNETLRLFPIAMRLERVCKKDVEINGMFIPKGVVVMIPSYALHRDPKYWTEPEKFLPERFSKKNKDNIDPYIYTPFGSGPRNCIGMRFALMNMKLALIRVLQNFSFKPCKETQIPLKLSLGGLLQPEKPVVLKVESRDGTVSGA
Sequence of Cytochrome P450 2C9 (P11712 whole entry): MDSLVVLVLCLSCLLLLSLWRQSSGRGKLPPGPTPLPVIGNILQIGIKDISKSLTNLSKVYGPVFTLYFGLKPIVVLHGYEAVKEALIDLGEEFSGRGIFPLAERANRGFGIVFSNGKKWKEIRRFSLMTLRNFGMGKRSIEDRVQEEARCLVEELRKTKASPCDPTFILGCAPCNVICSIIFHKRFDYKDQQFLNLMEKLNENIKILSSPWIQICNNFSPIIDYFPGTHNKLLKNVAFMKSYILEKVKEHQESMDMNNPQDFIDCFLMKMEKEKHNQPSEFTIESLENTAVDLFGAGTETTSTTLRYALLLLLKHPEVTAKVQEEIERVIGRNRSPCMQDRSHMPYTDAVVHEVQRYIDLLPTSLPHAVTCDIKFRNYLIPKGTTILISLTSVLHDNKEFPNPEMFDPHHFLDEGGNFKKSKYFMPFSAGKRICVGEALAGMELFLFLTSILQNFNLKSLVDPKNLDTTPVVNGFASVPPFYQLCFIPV

| SMILES | IC50 (Cytochrome P450 2J2) [nM] | further results |
| --- | --- | --- |
| CCCCc1ccc(C(=O)CCCN2CCC(C(O)(c3ccccc3)c3ccccc3)CC2)cc1 | 700 | – |
| CCCc1ccc(C(=O)CCCN2CCC(C(O)(c3ccccc3)c3ccccc3)CC2)cc1 | 400 | IC50 (Cytochrome P450 2C9): 26000 nM; IC50 (Cytochrome P450 3A4): 7900 nM; IC50 (Cytochrome P450 2C8): > 100000 nM; IC50 (Cytochrome P450 2B6): 28000 nM; Ki (Cytochrome P450 2J2): 160 nM |
| O=C(CCCN1CCC(C(O)(c2ccccc2)c2ccccc2)CC1)c1ccc2c(c1)OCO2 | 6700 | – |
| CC(C)(C)c1ccc(C(=O)CCCN2CCC(C(O)(c3ccccc3)c3ccccc3)CC2)cc1 [TERFENADONE] | 700 | – |
| CCc1ccc(C(=O)CCCN2CCC(C(O)(c3ccccc3)c3ccccc3)CC2)cc1 | 600 | – |
| CC(=O)OCCCc1ccc(C(=O)CCCN2CCC(C(O)(c3ccccc3)c3ccccc3)CC2)cc1 | 2500 | – |

The remaining molecules from weak to strong by IC50 (Cytochrome P450 2J2), led by results:

| IC50 (Cytochrome P450 2J2) [nM] | SMILES | further results |
| --- | --- | --- |
| 7600 | COc1ccc(C(=O)CCCN2CCC(C(O)(c3ccccc3)c3ccccc3)CC2)cc1 | – |
| 4200 | O=C(CCCN1CCC(C(O)(c2ccccc2)c2ccccc2)CC1)c1ccc(Br)cc1 | – |
| 2200 | O=C(CCCN1CCC(C(O)(c2ccccc2)c2ccccc2)CC1)c1ccc(CC(F)F)cc1 | – |
| 1900 | O=C(CCCN1CCC(C(O)(c2ccccc2)c2ccccc2)CC1)c1ccc(CCCO)cc1 | – |
| 1300 | O=C(CCCN1CCC(C(O)(c2ccccc2)c2ccccc2)CC1)c1ccc(CCO)cc1 | – |
| 700 | Cc1ccc(C(=O)CCCN2CCC(C(O)(c3ccccc3)c3ccccc3)CC2)cc1 | – |
| 400 | C=CCc1ccc(C(=O)CCCN2CCC(C(O)(c3ccccc3)c3ccccc3)CC2)cc1 | IC50 (Cytochrome P450 2C9): 21000 nM; IC50 (Cytochrome P450 3A4): 5500 nM; IC50 (Cytochrome P450 2C8): > 100000 nM; IC50 (Cytochrome P450 2B6): 21000 nM |
